Measured values: article PMC8897028 (Acta Pharmaceutica Sinica. B, 2021)

How the values were obtained:
hTRPV3 [1] = target: T1, hTRPV3 (Homo sapiens, UniProt Q8NET8); assay: whole-cell patch-clamp of hTRPV3 currents expressed in HEK293 cells; type: cell-based; conditions: for inhibition of hTRPV3 channel current activated by 2-APB: compound 50 μmol/L, agonist 2-APB 50 μmol/L, n = 5; for Hill coefficient: inhibition of hTRPV3 currents evoked by 2-APB 50 μmol/L
T1 sequence (Q8NET8 1-790): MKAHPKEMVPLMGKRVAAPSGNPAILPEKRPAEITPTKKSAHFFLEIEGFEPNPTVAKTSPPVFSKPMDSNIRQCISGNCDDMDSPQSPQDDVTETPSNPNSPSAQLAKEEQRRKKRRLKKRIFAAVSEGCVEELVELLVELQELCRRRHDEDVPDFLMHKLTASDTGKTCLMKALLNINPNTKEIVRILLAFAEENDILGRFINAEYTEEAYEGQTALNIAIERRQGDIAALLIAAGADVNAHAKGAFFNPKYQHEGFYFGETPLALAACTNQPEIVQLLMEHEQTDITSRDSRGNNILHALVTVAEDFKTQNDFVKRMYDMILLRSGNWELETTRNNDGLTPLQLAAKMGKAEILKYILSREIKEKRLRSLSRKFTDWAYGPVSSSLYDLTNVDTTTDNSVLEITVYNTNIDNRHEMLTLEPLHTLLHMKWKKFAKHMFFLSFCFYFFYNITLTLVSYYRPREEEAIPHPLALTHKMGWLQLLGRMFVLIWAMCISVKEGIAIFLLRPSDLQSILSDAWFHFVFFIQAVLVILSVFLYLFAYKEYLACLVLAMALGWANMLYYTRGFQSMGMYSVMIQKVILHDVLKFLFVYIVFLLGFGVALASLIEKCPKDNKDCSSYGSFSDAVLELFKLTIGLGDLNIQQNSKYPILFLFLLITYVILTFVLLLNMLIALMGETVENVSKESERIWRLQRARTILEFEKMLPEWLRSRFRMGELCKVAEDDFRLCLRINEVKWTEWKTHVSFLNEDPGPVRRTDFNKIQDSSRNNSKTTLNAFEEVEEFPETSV
In short: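 Whole-cell currents were recorded from hTRPV3-transfected HEK293 cells (EGFP-identified, 18 h post-transfection) at 22–24 °C. Cells were held at 0 mV and ramped from −100 to +100 mV over 500 ms every 2 s. Currents were activated by 50 μmol/L 2-APB; test compound was added at 50 μmol/L or at 0.01–100 μmol/L. Outward current at +80 mV was fitted to a Hill equation for IC50; n = 5–8.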

hTRPV4 = hTRPV4 (Homo sapiens, UniProt Q9HBA0); assay: whole-cell patch-clamp of TRPV4 currents in HEK293 cells; type: cell-based; conditions: compound 50 μmol/L; current elicited by 100 nmol/L GSK1016790A
Chain of hTRPV4 (Q9HBA0 whole entry, the tested form may be a part): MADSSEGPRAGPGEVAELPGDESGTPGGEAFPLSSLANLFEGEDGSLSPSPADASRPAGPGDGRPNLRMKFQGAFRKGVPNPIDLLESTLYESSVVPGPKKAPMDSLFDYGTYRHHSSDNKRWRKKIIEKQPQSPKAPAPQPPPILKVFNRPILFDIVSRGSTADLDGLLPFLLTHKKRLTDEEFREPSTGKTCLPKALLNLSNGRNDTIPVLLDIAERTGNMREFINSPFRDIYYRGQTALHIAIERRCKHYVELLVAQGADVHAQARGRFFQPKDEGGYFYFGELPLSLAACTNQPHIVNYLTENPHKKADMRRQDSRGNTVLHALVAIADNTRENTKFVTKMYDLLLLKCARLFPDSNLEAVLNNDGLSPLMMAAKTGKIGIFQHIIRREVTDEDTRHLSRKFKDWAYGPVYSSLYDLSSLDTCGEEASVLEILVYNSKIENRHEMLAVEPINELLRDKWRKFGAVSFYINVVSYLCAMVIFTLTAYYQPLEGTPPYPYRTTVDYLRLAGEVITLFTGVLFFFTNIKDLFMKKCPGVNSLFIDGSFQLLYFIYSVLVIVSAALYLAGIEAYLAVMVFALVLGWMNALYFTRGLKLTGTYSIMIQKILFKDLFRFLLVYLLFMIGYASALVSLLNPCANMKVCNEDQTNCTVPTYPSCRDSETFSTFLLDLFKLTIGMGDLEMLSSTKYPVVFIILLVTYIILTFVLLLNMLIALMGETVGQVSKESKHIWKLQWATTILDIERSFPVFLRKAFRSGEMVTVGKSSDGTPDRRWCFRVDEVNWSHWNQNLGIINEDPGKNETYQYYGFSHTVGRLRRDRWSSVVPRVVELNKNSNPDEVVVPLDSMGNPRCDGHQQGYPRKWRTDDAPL
In short: (§1)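 Human channel cDNAs were transiently transfected into HEK293 cells with Lipofectamine 2000. EGFP-positive cells were recorded whole-cell 18 h later at 22–24 °C with ~4.0 MΩ fire-polished pipettes. Cells were held at 0 mV with 500-ms ramps from −100 to +100 mV every 2 s. Test compound in perfusion solution was co-applied with agonist, and average current inhibition was summarised; n = 4–6.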

hTRPA1 = hTRPA1 (Homo sapiens, UniProt O75762); assay: whole-cell patch-clamp of TRPA1 currents in HEK293 cells; type: cell-based; conditions: compound 50 μmol/L; current evoked by AITC 300 μmol/L
Chain of hTRPA1 (O75762 whole entry): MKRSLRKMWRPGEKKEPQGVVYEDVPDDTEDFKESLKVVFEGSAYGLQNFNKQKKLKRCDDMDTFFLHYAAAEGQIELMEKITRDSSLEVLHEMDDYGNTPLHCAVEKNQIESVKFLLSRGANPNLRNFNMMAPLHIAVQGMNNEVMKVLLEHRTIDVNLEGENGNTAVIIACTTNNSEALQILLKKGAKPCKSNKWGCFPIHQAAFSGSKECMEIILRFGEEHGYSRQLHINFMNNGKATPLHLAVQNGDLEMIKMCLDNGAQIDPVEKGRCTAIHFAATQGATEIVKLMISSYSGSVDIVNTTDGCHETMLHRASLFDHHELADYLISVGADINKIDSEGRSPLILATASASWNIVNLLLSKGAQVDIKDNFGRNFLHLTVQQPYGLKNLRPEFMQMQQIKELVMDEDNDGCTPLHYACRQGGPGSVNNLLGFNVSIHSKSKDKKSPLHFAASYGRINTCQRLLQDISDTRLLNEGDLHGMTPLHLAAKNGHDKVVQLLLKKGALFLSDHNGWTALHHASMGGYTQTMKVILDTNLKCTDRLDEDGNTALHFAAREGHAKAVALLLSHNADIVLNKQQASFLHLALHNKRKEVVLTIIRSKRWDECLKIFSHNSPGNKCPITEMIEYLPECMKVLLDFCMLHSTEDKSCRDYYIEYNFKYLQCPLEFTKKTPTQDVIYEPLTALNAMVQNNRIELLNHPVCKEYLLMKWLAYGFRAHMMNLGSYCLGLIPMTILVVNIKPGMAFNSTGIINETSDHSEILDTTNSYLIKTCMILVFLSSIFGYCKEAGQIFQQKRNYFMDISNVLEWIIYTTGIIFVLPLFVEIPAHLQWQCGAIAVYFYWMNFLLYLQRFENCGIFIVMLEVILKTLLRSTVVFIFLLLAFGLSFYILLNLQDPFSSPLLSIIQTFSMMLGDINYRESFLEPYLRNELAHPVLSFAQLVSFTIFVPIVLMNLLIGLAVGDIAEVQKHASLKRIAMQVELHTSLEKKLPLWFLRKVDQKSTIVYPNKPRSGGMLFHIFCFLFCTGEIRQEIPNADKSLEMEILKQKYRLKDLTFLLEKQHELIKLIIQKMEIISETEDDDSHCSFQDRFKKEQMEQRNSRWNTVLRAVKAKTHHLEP
In short: as §1

hTRPV3 [2] = target: T1, hTRPV3; assay: inside-out single-channel recordings of HEK293 cells overexpressing hTRPV3; type: biochemical; conditions: for channel open probability: compound 100 μmol/L in the presence of carvacrol 300 μmol/L, from 26.9 ± 5.5%, +80 mV, n = 4; for effect on ion permeation or single-channel conductance: single-channel level
In short: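 Inside-out patches from EGFP-identified HEK293 cells, 18 h after hTRPV3 transfection, used 6–10 MΩ pipettes. Patches were held at 0 mV, then stepped to +80 mV. Currents were sampled at 10 kHz, filtered at 2.9 kHz, at 22–24 °C. All-points histograms were Gaussian-fitted for conductance and mean open probability; n = 4.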

mTRPV3 T636A = target: T2, mTRPV3 T636A (Mus musculus, UniProt Q8K424, T636A); assay: whole-cell patch-clamp of mTRPV3 T636A mutant in HEK293 cells; type: cell-based; conditions: compound 50 μmol/L; 2-APB; compared with WT mTRPV3
T2 sequence (Q8K424 1-791 T636A): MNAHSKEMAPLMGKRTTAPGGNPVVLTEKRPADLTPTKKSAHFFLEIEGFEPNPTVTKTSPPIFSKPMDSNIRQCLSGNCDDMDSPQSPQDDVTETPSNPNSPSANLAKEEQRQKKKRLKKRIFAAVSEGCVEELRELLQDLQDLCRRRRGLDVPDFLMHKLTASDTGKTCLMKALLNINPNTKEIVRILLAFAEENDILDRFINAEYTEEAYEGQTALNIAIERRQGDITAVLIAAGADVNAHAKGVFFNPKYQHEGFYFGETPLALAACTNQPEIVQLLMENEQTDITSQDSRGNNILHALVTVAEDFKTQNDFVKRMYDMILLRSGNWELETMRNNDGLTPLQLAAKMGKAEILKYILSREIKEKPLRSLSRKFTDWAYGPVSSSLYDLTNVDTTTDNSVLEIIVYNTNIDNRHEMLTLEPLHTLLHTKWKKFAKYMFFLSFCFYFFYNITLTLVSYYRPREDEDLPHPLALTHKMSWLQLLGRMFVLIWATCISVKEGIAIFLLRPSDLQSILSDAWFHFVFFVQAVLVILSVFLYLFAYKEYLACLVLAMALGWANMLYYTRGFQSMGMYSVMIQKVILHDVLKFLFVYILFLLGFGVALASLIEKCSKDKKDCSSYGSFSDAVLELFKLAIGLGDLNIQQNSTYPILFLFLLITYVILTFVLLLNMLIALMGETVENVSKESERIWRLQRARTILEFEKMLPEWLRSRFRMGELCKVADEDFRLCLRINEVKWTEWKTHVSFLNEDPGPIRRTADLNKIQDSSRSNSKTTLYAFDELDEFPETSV
In short: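 Mouse Trpv3 point mutants were made by site-directed mutagenesis, sequence-verified, and transiently expressed in HEK293 cells alongside wild-type mTRPV3. Whole-cell ramp recordings (−100 to +100 mV, 500 ms, holding 0 mV) were made at 22–24 °C. Currents were activated by 2-APB, and inhibition by 50 μmol/L test compound in the presence of 2-APB was compared with wild type; n = 3–8.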

| Compound | inhibition of hTRPV3 channel current activated by 2-APB (hTRPV3 [1]) | better potency of IAB versus IAA (hTRPV3 [1]; from hTRPV3 IC50 values) | Hill coefficient (hTRPV3 [1]) | inhibition of TRPV4 current (hTRPV4) | inhibition of TRPA1 current (hTRPA1) | channel open probability (hTRPV3 [2]) | effect on ion permeation or single-channel conductance (hTRPV3 [2]) | effect of mutation on compound-induced inhibition of mTRPV3 currents (mTRPV3 T636A) |
| --- | --- | --- | --- | --- | --- | --- | --- | --- |
| O=C(/C=C/c1ccc(O)c(O)c1)O[C@@H]1[C@H](O)C[C@@](O)(C(=O)O)C[C@H]1OC(=O)/C=C/c1ccc(O)c(O)c1 [IAB, isochlorogenic acid B] | ~86.4 ± 3.3% | 3 fold | 0.53 | no inhibitory effect | no inhibitory effect | 3.2 ± 1.1% | no effect | markedly reduced |
| O=C(/C=C/c1ccc(O)c(O)c1)O[C@@H]1C[C@](O)(C(=O)O)C[C@@H](OC(=O)/C=C/c2ccc(O)c(O)c2)[C@H]1O [IAA, isochlorogenic acid A] | about 80.8 ± 2.1% | – | 0.50 | no inhibitory effect | no inhibitory effect | 3.7 ± 1.2% | no effect | markedly reduced |
